PubChem BioAssay AID493037 (Johns Hopkins Ion Channel Center, 2011)

Biological target: Potassium voltage-gated channel subfamily KQT member 2 (Rattus norvegicus) (UniProt O88943)
Assay: rat KCNQ2 channel activators, dose response, cell-based, FluxOR thallium flux, mode of action (AID 493037)
Conditions: KCNQ2-expressing cells, FluxOR thallium flux fluorescence;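 active means compounds that boost KCNQ2 channel thallium flux at some tested dose and yield a dose-response curve; inactive means the rest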
Summary of the method: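 Assay system: CHO cells expressing KCNQ2 potassium channel, loaded with FluxOR dye | Also added: Potassium sulfate plus thallium sulfate stimulus, 12.5 mM each in 5x stock | Incubation: 20 min compound pre-incubation, room temperature | Technique: FluxOR thallium-flux fluorescence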

Sequence of Potassium voltage-gated channel subfamily KQT member 2 (Rattus norvegicus) (O88943 whole entry, looked up): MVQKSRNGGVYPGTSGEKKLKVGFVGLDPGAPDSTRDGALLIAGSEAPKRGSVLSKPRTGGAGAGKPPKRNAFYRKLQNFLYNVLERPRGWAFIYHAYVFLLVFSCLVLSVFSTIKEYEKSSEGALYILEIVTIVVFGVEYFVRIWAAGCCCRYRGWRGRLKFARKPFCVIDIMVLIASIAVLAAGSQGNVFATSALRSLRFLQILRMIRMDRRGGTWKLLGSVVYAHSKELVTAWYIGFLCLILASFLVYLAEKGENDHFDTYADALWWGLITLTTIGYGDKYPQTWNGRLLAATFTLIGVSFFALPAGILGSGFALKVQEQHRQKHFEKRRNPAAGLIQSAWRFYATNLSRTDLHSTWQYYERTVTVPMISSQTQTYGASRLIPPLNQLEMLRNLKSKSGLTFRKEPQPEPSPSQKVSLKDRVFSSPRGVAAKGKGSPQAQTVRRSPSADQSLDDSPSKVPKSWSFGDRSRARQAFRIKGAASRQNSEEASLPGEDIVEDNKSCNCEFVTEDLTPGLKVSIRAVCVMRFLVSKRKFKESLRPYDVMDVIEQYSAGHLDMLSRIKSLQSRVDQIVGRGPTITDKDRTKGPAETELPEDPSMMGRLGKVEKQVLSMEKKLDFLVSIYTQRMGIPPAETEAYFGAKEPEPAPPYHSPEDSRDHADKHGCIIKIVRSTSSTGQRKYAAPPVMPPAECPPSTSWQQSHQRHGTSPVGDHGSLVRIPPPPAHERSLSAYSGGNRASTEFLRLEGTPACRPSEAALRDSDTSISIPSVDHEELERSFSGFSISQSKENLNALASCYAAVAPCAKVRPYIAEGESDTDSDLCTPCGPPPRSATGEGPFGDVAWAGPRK

EC50, active:
Cc1cc(C)c(NC(=O)C2CC3CCC2C3)c(C)c1 (stereo not given) 359 nM
CCCCC(=O)Nc1c(C)cc(C)cc1Cl 3750 nM
Cc1cc(C)c(NC(=O)CC(C)(C)C)c(Cl)c1 2100 nM
Cc1ccc(C)c(NC(=O)C2CC3CCC2C3)c1 (stereo not given) 1050 nM
Cc1cccc(C)c1NC(=O)C1CC2CCC1C2 (stereo not given) 2050 nM
